Screening results from PubChem BioAssay.
697 NFkB inh = lowers PMA/ionomycin-induced NF-kB signal in 697 B cells. 330,000 compounds, 0.33% hits. inhibition, % at 4 µM. AID 435022. 697 B-cell NF-kB luciferase reporter, 16 h; in the data active = inhibition above about 35%
Jurkat NFkB inh = inhibitors of the PMA/ionomycin-induced NF-kB reporter in Jurkat cells; PMA/ionomycin-induced NF-kB luciferase reporter, luminescence; inhibition, % at 4 µM; 330,000 compounds, 0.53% hits; in the data active = inhibition above about 50%
IMP-1 inhibitor = inhibitors of Pseudomonas aeruginosa IMP-1 metallo-beta-lactamase. purified IMP-1, nitrocefin hydrolysis, epi-absorbance fluorescence. 290,000 compounds, 0.45% hits. inhibition, % at 5.6 µM. AID 1556;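 active = inhibition above the mean plus 3 SD of all compounds in the same screening run, cut at about 4.5% in these data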;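 also: 0% = IMP-1 with DMSO and 100% = DMSO wells lacking enzyme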
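assay system = purified recombinant IMP-1 metallo-beta-lactamase enzyme | schedule = 15 min preincubation plus 25 min reaction at 25 °C | signal = Epi-absorbance fluorescence, 480 nm excitation, 530 nm emission | read-out basis = percent inhibition from optical density relative to buffer-blank wells | controls = IMP-1 with DMSO as 0%, enzyme-free DMSO as 100%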
VIM-2 inhibitor = inhibitors of Pseudomonas aeruginosa VIM-2 metallo-beta-lactamase; purified VIM-2, nitrocefin hydrolysis, epi-absorbance fluorescence; inhibition, % at 5.6 µM; 290,000 compounds, 0.89% hits;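 active = inhibition above the mean of all tested compounds plus 3 SD, cutoff set per screening run, cut at about 7.5% in these data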;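 also: red hydrolysis product quenches plate fluorescence so inhibitors raise well fluorescence; 0% = enzyme with DMSO and 100% = DMSO without enzyme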
aSyn UTR inh = MLPCN primary screen, SNCA 5' untranslated region; 300,000 compounds, 0.82% hits; inhibition, % (tested at 7.5 µM); alpha-synuclein 5'UTR reporter, inhibitor activity; in the data active = inhibition above about 60%;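 also: H4 neuroglioblastoma cells stably carrying SNCA 5'UTR luciferase fusion; 0% = DMSO wells and 100% = positive control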
Mdm2 MdmX PPI = inhibitors of human Mdm2/MdmX interaction; O15151+Q00987; SaOS-2 split-luciferase Mdm2/MdmX complementation, luminescence; inhibition, % at 8 µM; 330,000 compounds, 3% hits;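 active = inhibition of at least 50% at 8 µM in the primary screen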
* = called active by the depositor; . = not tested or not shown. Shown are actives, neighbours in structure and some others; about 4.7% of the full set was active somewhere.

SMILES	697 NFkB inh	Jurkat NFkB inh	IMP-1 inhibitor	VIM-2 inhibitor	aSyn UTR inh	Mdm2 MdmX PPI
COc1cc(/C=C(\C#N)C(=O)c2c[nH]c3ccccc23)cc(OC)c1O	15	-3	4.8*	-3	-12	5
O=C(COc1ccc2c3c(c(=O)oc2c1)CCCC3)NCCN1CCOCC1	22	-5	-2	12*	7	-10
Cc1ccc(-c2csc3ncnc(SCC(N)=O)c23)cc1	11	14	-4	-1	11	27
CC(=O)N1CCN(CC(=O)Nc2c(Cl)ccc(C)c2Cl)CC1	6	13	3	-4	6	1
CCC/C(O)=C1\C(=O)CC(C)(C)CC1=Nc1cccc([N+](=O)[O-])c1	19	10	-2	-1	18	-4
CN1CCN(c2nc(-c3ccc(Cl)cc3)cc(=O)[nH]2)CC1	14	4	-4	7	18	25
O=C(COC(=O)C1CCCCC1)Nc1cc([N+](=O)[O-])ccc1F	-19	-8	0	2	8	-19
Cc1cccc2c1c1ccc3c(c1n2C)C(=O)C=CC3=O	.	.	5.2*	2	.	.
O=C(O)c1cccc(S(=O)(=O)NNc2ccccc2C(F)(F)F)c1	9	9	25*	0	-11	17
CCOc1ccccc1-c1c2cc(O)c(=O)cc-2oc2cc(O)c(O)cc12	.	.	6.8*	1	.	.
COc1cc(NC(=O)c2ccc(F)cc2)c(OC)cc1Cl	1	-4	-3	-4	-36	11
Cc1ccc(NC(=S)N2CCN(CCN3C(=O)c4cccc5cccc(c45)C3=O)CC2)cc1	15	-9	-7	8.1*	-41	-9
CCOC(=O)C1CCCN(CC(=O)Nc2c(C(=O)OC)[nH]c3ccc(Br)cc23)C1 (stereo unspecified)	19	5	0	-1	32	24
COc1cccc(C2c3c(oc4ccc(F)cc4c3=O)C(=O)N2CCN2CCOCC2)c1OC (stereo unspecified)	-3	4	0	8.1*	4	11
COc1ccc(C(=O)N[C@H]2CCCCNC2=O)cc1OC1CCN(C(C)C)CC1	8	-7	-3	-2	12	16
COc1ccc(N2CCN(C(=O)COC(=O)c3ccc(CSC)o3)CC2)cc1	16	3	.	.	.	-10
O=C(NC1CCCCC1)C(c1cccnc1)N(C(=O)c1csnn1)c1ccc(F)cc1 (stereo unspecified)	-4	-19	-1	0	2	-3
CC[C@]12c3[nH]c4cc(-c5ccco5)ccc4c3CCN1C(=O)[C@@H](CC(=O)NCCN1CCOCC1)C[C@@H]2C(=O)N1CCN(C(=O)C2CC2)CC1	0	.	.	.	.	6
O=C(O)c1cc(-n2nnnc2SCc2ccccc2F)ccc1Cl	-9	12	-2	10*	4	23
COc1ccc(NS(=O)(=O)c2cccc(C(=O)NCc3ccccc3CN3CCCC3)c2)cc1	-5	1	.	.	.	42
CCC(CC)C(=O)NCCc1ccc(OC)cc1	9	-12	1	-2	8	20
CC(=O)Nc1ccc(Oc2ccccc2)cc1	-26	-7	-2	-4	10	14
COc1cccc(-c2cc(C(=O)Nc3c(C)nn(Cc4ccccc4)c3C)no2)c1	-9	2	-1	1	15	-6
CC(OC(=O)Cc1ccccc1[N+](=O)[O-])C(=O)Nc1ccc(Cl)cn1 (stereo unspecified)	-14	6	.	.	0	2
CC(C)C1Nc2ccc(C(=O)NCCCN3CCOCC3)cc2NC1=O (stereo unspecified)	11	7	-4	2	3	9
SMILES	697 NFkB inh	Jurkat NFkB inh	IMP-1 inhibitor	VIM-2 inhibitor	aSyn UTR inh	Mdm2 MdmX PPI
Cc1cc(C)n(-c2nc3ccccc3c(=O)n2OCC(=O)OCc2ccccc2)n1	.	.	-5	-1	62*	.
CC(=O)Cn1ncc(N(C)Cc2ccccc2)c(Cl)c1=O	-8	-29	-3	0	-51	0
CCC(C(=O)N1CCOCC1)n1nc(C)c2sc3ccccc3c2c1=O (stereo unspecified)	8	-3	-4	-3	-3	11
NC(=S)Nc1ccc(S(=O)(=O)c2ccc(NC(N)=S)cc2)cc1	-12	6	11*	-5	-3	-15
Cc1cccc(C)c1OC(=O)CSc1nnc(-c2ccccc2O)o1	20	11	0	0	28	3
O=C(O)COc1ccc(Br)cc1/C=C1/SC(=O)N(CC(=O)N2CCCC2)C1=O	3	-18	43*	-1	21	-14
OCCN(CCO)c1nc(N2CCCCC2)c2nc(N(CCO)CCO)nc(N3CCCCC3)c2n1	11	-2	12*	7	.	21
CCOC(=O)c1cnc(-n2cc(C)cn2)nc1NCc1ccc2c(c1)OCO2	9	0	-5	8.1*	39	4
O=C(/C=C/c1c(F)cccc1Cl)NCCCN1CCOCC1	3	-2	0	1	-1	-8
N#Cc1ccc(N2CCc3ccccc3C2)c([N+](=O)[O-])c1	-18	12	-3	2	81*	10
COc1ccc(/C=C2\COc3ccccc3C2=O)cc1OC	-9	16	-2	-2	-28	11
CC1CC(C)CN(CCCNC(=O)c2cc3c(=O)[nH]c4ccccc4c3n2C)C1 (stereo unspecified)	-5	-13	-2	12*	-14	20
COC(=O)c1ccccc1NC(=O)CCS(=O)(=O)c1ccc(Br)cc1	.	.	35*	-2	0	.
COc1ccccc1NC(=O)CSc1nnc(-c2ccncc2)o1	-10	-1	-1	2	-42	4
CCOC(=O)/C(=C/C=C1\Sc2cc(OCC)c(OCC)cc2N1CC)C(C)=O	5	6	6.2*	7	-7	9
Oc1ccc(Br)cc1/C=N/Nc1nc(N2CCCCC2)nc(N2CCOCC2)n1	22	-16	2	0	-25	37
Cc1ccccc1NC(=O)C1c2cccc[n+]2CC(=O)N1c1c(C)cccc1C (stereo unspecified)	4	-6	14*	-1	-23	-4
CC(C)CC1=C/C(=C/c2ccc(-c3ccccc3)o2)C(=O)O1	9	-3	4.9*	-3	-29	9
COC(=O)c1ccc(NC(=O)c2ccc(NC(=O)c3ccco3)cc2)cc1	-5	-4	4.7*	2	24	17
O=[N+]([O-])c1cccc(/C=N/Nc2nc(C(Cl)(Cl)Cl)nc3ccccc23)c1	5	-3	-4	-4	-46	10
Cc1c2c(n3c(nc4ccccc43)c1C#N)N(Cc1cccnc1)CC2	.	.	-2	9.6*	.	.
Cc1c(O)c(CN(C)C)cc2c1oc(=O)c1ccccc12	-7	12	-1	11*	8	10
CC(C)Cc1ccc(S(=O)(=O)N2CCN(c3ccccn3)CC2)cc1	0	14	-2	0	-2	2
CC1(C)CC(=O)C=C(Nc2ccc(Cl)c(Br)c2)C1	-6	-11	-2	-2	17	-14
CCn1c(CCl)nc2cc(S(=O)(=O)N3CCOCC3)ccc21	15	0	.	.	.	43
CCN(CC)C(=O)c1ccc(/C=C/c2c[nH]c3ccccc23)[n+](C)c1	18	13	4.8*	6	-4	-4
CCOc1ccccc1NC(=O)CCS(=O)(=O)c1ccc(Br)cc1	19	-11	18*	-4	8	18
